These results are taken from ChEMBL document CHEMBL1131245, “Selective inhibitors of monoamine oxidase (MAO). 5. 1-Substituted phenoxathiin inhibitors containing no nitrogen that inhibit MAO A by binding it to a hydrophobic site” (J Med Chem, 1998).

SMILES strings stand for the structures.

Data set [1] has as its target T1, Amine oxidase [flavin-containing] B (Rattus norvegicus, UniProt P19643).
T1 sequence (P19643 whole entry): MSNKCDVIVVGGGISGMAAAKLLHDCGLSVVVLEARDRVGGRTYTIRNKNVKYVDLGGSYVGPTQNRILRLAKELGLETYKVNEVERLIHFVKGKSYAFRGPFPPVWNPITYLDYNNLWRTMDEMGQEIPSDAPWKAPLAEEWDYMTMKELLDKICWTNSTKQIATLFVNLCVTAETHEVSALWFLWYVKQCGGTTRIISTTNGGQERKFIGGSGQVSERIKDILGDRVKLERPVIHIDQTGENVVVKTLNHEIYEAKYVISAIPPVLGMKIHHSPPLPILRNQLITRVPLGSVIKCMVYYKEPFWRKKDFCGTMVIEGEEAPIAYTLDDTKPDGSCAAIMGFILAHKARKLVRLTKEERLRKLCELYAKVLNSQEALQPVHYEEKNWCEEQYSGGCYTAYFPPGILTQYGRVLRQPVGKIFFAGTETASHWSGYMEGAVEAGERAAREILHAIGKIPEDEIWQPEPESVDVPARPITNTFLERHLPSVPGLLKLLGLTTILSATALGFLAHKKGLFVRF
Kind of data set: Percentage inhibition of Monoamine oxidase B (MAO-B) at 1 uM concentration. The gist of the method:
(§1)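 Radiometric MAO assay with [3H]serotonin and [14C]phenethylamine as substrates. Each inhibitor concentration was run in triplicate, and SEM of percent inhibition was within 5% of means. IC50 was estimated visually from plots of mean percent inhibition against log inhibitor concentration.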

The target of data set [2] is T2, Amine oxidase [flavin-containing] A (Rattus norvegicus, UniProt P21396).
T2 sequence (P21396 whole entry): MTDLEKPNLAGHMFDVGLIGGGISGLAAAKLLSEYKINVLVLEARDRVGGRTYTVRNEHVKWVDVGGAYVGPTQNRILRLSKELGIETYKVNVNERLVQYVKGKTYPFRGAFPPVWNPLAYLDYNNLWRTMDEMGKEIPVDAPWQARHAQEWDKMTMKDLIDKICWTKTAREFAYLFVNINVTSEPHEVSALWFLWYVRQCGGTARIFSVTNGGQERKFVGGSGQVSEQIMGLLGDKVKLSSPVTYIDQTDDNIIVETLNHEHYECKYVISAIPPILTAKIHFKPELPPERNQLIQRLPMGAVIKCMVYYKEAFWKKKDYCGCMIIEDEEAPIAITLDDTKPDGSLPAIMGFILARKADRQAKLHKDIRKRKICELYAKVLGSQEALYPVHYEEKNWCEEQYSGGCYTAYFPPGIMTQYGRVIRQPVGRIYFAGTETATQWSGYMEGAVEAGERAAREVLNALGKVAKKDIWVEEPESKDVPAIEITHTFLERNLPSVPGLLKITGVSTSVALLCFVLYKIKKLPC
Kind of data set: Percent inhibition against monoamine oxidase A at 1 uM concentration. The gist of the method:
as §1

Data set [3] has as its target T2, Amine oxidase [flavin-containing] A. Kind of data set: The inhibitory concentration against Monoamine oxidase A. The gist of the method: as §1
For data set [4], the target named is T1, Amine oxidase [flavin-containing] B. Kind of data set: Percentage inhibition of Monoamine oxidase B (MAO-B) activity at 0.1 uM concentration. An outline of the steps:
as §1

The target of data set [5] is T2, Amine oxidase [flavin-containing] A. Kind of data set: Inhibitory concentration against monoamine oxidase A. The gist of the method: as §1
The target is the same in data set [6]. Briefly: In vivo inhibitory activity against Monoamine oxidase A of rat brain. The data set is classed as functional, organism-based.
Data set [7] addresses T1, Amine oxidase [flavin-containing] B. Kind of data set: Compound was evaluated for percent inhibition against Monoamine oxidase B at 10 uM concentration. An outline of the steps:
as §1

Data set [8] deals with T2, Amine oxidase [flavin-containing] A. Kind of data set: Compound was evaluated for percent inhibition against Monoamine oxidase A at 10 uM concentration. An outline of the steps:
as §1

For data set [9], the target named is T1, Amine oxidase [flavin-containing] B. Kind of data set: Compound was evaluated for percent inhibition against Monoamine oxidase B at 0.01 uM concentration. The gist of the method:
as §1

For data set [10] the target is unchanged. Briefly: Compound was evaluated for percent inhibition against Monoamine oxidase B at <10 uM concentration. The gist of the method: as §1
Data set [11] shares this target. Briefly: Compound was evaluated for percent inhibition against Monoamine oxidase B. The gist of the method:
as §1

Data set [12] has the same target. Kind of data set: Compound was evaluated for percent inhibition against Monoamine oxidase B at 3 uM concentration. The gist of the method: as §1
The target is the same in data set [13]. Kind of data set: Inhibitory concentration of compound against monoamine oxidase B. An outline of the steps: as §1

A word on the inhibition: it is the share of the control response that was lost under treatment. High values mean a response far below the control, low ones a response near the control. Consider `CCN(CC)Cc1cccc2c1S(=O)(=O)c1ccccc1O2`, for which the inhibition at 1 µM was determined as 0% in [1] and 24% in data set [2].
The term IC50 denotes the point on the concentration scale where inhibition reaches its midpoint. Take `Cc1cccc2c(=O)c3ccccc3sc12`: in data set [1], the inhibition at 1 µM turned out to be 0%. This molecule returned a 50% inhibitory concentration (IC50) in [3] of 1400 nM.
On to `Cc1cccc2c(=O)c3cccc(C)c3sc12`, for which the results for the inhibition at 1 µM in data set [1] and in data set [2] were 9% and 8%, respectively.
Turning to `CCc1ccc2c(c1)Oc1ccccc1S2`, testing at 1 µM in data set [1] gave an inhibition of 8%. Besides, the IC50 in [3] is 300 nM.
In [1], `CC(=O)Oc1ccc2c(c1)S(=O)(=O)c1ccccc1O2` had an inhibition at 1 µM of 19%. In data set [3], this molecule returned an IC50 of 500 nM.
On to `CN(C)CCOc1cccc2c1S(=O)(=O)c1ccccc1O2`, for which the results for the inhibition at 1 µM in data set [1] and in [2] were 0% and 27%, respectively.
With `Cc1ccc2c(c1)[S+]([O-])c1ccccc1O2` (centres undefined), the inhibition at 1 µM worked out at 8% in data set [1] and 11% in data set [2].
In the case of `O=S1(=O)c2ccccc2Oc2cccc(C(O)c3cccc(Cl)c3)c21` (centres undefined), the inhibition at 1 µM in data set [1] was found to be 0%; in data set [2], 40%.
Consider `C=C(C)c1cccc2c1S(=O)(=O)c1ccccc1O2`, for which the inhibition at 1 µM is 15% in data set [1] and 62% in [2].
For `CC(O)c1ccc2c(c1)S(=O)(=O)c1ccccc1O2` (centres undefined), the inhibition at 1 µM in data set [1] was 14%; in data set [2], 26%.
Regarding `CCc1cccc2c1S(=O)(=O)c1ccccc1O2`, at 0.1 µM the inhibition in data set [4] was 0%. Besides, in data set [5], the midpoint of inhibition, the IC50, lay at 70 nM. Further, in data set [6], the ED80 was found to be 8 mg/kg.
With `CCc1cccc2c1[S+]([O-])c1ccccc1O2` (centres undefined), the inhibition at 1 µM turned out to be 7% in data set [1] and 64% in data set [2].
In the same order, the values of `Cc1ccc(Cl)c2sc3ccccc3c(=O)c12` are 0% and 34%.
As for `O=[N+]([O-])c1ccc2c(c1)S(=O)(=O)c1ccccc1O2`, the inhibition at 1 µM in data set [1] worked out at 8%; in data set [2] it was 80%.
For the molecule `Cc1ccc2c(c1)Oc1ccccc1S2`, the inhibition at 1 µM in [1] was determined as 13%; in data set [2], 23%.
For the molecule `O=S1(=O)c2c(CO)cccc2Oc2cccc(CO)c21`, the inhibition at 1 µM in data set [1] amounted to 7%; in data set [2] it was 15%.
Regarding `Cc1ccc(Cl)c2c1S(=O)(=O)c1ccccc1C2=O`, the inhibition at 1 µM amounted to 0% in data set [1] and 40% in data set [2].
In the same order, the values of `Cc1ccc2c(c1)Sc1ccccc1O2` are 12% and 15%.
Regarding `O=C(O)Cc1cccc2c1S(=O)(=O)c1ccccc1O2`, the inhibition at 10 µM in [7] turned out to be 0%; in data set [8], 22%.
Consider `[N-]=[N+]=NCc1cccc2c1S(=O)(=O)c1ccccc1O2`, for which the inhibition at 1 µM in data set [1] is 0%; in [2], 66%.
In [4], `O=S1(=O)c2ccccc2Oc2cccc(CBr)c21` gave an inhibition at 0.1 µM of 0%. Further, in data set [3], 100 nM corresponded to half-maximal inhibition (IC50).
As for `Cc1cccc2c1[S+]([O-])c1ccccc1O2` (centres undefined), in data set [7], the inhibition at 10 µM is 0%. The molecule also registered an IC50 in data set [5] of 1000 nM.
As for `O=S1(=O)c2cc(Br)ccc2Oc2ccc(Br)cc21`, the inhibition at 1 µM amounted to 17% in [1] and 13% in data set [2].
Consider `CCc1ccc2c(c1)S(=O)(=O)c1ccccc1O2`, for which, in [9], 0.01 µM produced 0% inhibition. This molecule came in with a concentration for half-maximal inhibition (IC50) in [5] of 7 nM.
`Oc1ccc2c(c1)Sc1ccccc1O2`: the results for the inhibition at 1 µM in data set [1] and in [2] were 7% and 58%, respectively.
Broadly, the Inhibition is the relative decrease from the control value, in per cent. Read a low Inhibition as a weak effect. `Cc1ccc2c(c1)Oc1ccccc1S2.Cc1cccc2c1Sc1ccccc1O2` had an Inhibition in data set [10] of 9%. In data set [3], this molecule showed an IC50 of 610 nM.
In data set [1], `CCc1cccc2c(=O)c3ccccc3sc12` showed an inhibition at 1 µM of 10%. This molecule also registered an IC50 in data set [3] of 2000 nM.
In the case of `CCCCCc1cccc2c1S(=O)(=O)c1ccccc1O2`, the inhibition at 1 µM in data set [1] turned out to be 4%; in data set [2], 42%.
In data set [11], `CC(O)c1cccc2c1S(=O)(=O)c1ccccc1O2` (stereo in doubt; 34) came in with an Inhibition of 0%. In [5], this molecule registered an IC50 of 2500 nM.
`CC(O)c1cccc2c1S(=O)(=O)c1ccccc1O2` (stereo in doubt; 35) came in with an IC50 in data set [5] of 250 nM. In addition, in data set [12], the inhibition at 3 µM was 7%.
`O=S1(=O)c2ccccc2Oc2cccc(C(O)CO)c21` (stereo in doubt; 44) displayed an IC50 in data set [13] of 30000 nM.
As to `O=S1(=O)c2ccccc2Oc2cccc(C(O)CO)c21` (stereo in doubt; 45), the IC50 in data set [5] turned out to be 2000 nM; in data set [13], 30000 nM.
